In ChEMBL document CHEMBL1123253, “Design and synthesis of a potent and specific renin inhibitor with a prolonged duration of action in vivo” (J Med Chem, 1986):
pIC50: −log10 of the molar value. Non-standard residues stand in square brackets, D forms with d. Residues, ends and D or L forms follow the SMILES beside them. ξ: configuration not given here. *: point of attachment. Sta = CC(C)C[C@H](N)[C@@H](O)CC(=O)O; NMeH = CN[C@@H](Cc1c[nH]cn1)C(=O)O; NHCH2(2-pyridyl) = c1ccc(CN*)nc1; NMeF = CN[C@@H](Cc1ccccc1)C(=O)O; αMeF = C[C@](N)(Cc1ccccc1)C(=O)O; ξαMeF = CC(N)(Cc1ccccc1)C(=O)O; Boc = CC(C)(C)OC(=O)*

Target: Pepsin A (Sus scrofa, UniProt P00791)
Sequence (P00791 whole entry): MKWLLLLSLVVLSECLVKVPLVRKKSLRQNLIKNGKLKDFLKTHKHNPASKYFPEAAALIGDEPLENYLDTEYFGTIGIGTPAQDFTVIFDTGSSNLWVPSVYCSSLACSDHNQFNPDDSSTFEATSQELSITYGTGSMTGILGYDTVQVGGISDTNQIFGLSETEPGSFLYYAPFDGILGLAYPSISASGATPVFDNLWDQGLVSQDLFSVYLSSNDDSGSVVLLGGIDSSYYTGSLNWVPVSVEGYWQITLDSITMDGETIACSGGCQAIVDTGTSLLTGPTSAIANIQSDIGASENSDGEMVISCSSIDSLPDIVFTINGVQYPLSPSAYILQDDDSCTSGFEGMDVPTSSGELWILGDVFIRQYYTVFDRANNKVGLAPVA
Assay: Inhibition of porcine pepsin
Outline: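 Porcine pepsin with porcine hemoglobin substrate in 0.02 M KCl-HCl buffer pH 2, with compounds dissolved in buffer. Incubation 25 min at 37 °C, then perchloric acid added and acid-soluble fraction absorbance read at 280 nm.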

| pIC50 | SMILES |
| --- | --- |
| 5.17 | CC[C@H](C)[C@H](NC(=O)[C@@H](C[C@H](O)[C@H](CC(C)C)NC(=O)[C@H](Cc1c[nH]cn1)N(C)C(=O)[C@H](Cc1ccccc1)NC(=O)[C@@H]1CCCN1C(=O)OC(C)(C)C)C(C)C)C(=O)NCc1ccccn1 |

Target: T1, Cathepsin D (Bos taurus, UniProt P80209)
T1 sequence (P80209 whole entry): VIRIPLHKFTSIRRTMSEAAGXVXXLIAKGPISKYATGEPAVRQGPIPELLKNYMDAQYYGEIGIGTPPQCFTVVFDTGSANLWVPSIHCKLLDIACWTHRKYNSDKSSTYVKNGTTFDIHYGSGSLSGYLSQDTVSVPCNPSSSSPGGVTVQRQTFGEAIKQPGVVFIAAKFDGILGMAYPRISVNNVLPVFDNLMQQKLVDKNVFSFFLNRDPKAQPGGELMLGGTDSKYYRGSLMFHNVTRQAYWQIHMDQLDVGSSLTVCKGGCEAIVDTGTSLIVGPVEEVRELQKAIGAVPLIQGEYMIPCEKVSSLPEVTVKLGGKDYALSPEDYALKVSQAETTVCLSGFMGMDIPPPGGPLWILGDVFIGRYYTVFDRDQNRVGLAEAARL
Assay: Inhibition of bovine cathepsin D

| pIC50 | SMILES |
| --- | --- |
| 5.20 | CC[C@H](C)[C@H](NC(=O)[C@@H](C[C@H](O)[C@H](CC(C)C)NC(=O)[C@H](Cc1c[nH]cn1)N(C)C(=O)[C@H](Cc1ccccc1)NC(=O)[C@@H]1CCCN1C(=O)OC(C)(C)C)C(C)C)C(=O)NCc1ccccn1 |

Target: T2, Renin (Homo sapiens, UniProt P00797)
T2 sequence (P00797 whole entry): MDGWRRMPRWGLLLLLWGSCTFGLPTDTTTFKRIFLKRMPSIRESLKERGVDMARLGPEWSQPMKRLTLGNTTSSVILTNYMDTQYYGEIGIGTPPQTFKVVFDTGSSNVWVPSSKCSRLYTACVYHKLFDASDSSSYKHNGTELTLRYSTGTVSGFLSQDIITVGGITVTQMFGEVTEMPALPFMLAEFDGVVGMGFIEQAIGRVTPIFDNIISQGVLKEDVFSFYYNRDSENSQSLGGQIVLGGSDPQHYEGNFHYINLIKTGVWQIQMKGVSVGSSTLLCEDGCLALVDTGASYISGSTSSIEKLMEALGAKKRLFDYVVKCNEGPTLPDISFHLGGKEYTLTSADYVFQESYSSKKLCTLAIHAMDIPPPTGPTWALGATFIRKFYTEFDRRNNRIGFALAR
Assay: Inhibition of human plasma renin
Assay type: cell-free
Outline: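 Lyophilized human plasma with 0.1% EDTA as renin source. Plasma is combined with phenylmethylsulfonyl fluoride, maleate buffer pH 6.0 and inhibitor in 1% Tween 80/water, then incubated 90 min at 37 °C. Angiotensin I measured by radioimmunoassay. Percent inhibition taken vs control tubes; IC50 estimated graphically from 3–4 concentrations on a semilog plot.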

| SMILES | pIC50 |
| --- | --- |
| CC[C@H](C)[C@H](NC(=O)C[C@H](O)[C@H](CC(C)C)NC(=O)[C@H](Cc1ccccc1)NC(=O)[C@H](Cc1ccccc1)NC(=O)OC(C)(C)C)C(=O)NCc1ccccn1 (Boc-FF[Sta]I-{NHCH2(2-pyridyl)}) | 7.62 |
| CC[C@H](C)[C@H](NC(=O)[C@@H](NC[C@H](CC(C)C)NC(=O)[C@H](Cc1c[nH]cn1)N(C)C(=O)[C@H](Cc1ccccc1)NC(=O)[C@@H]1CCCN1C(=O)OC(C)(C)C)C(C)C)C(=O)NCc1ccccn1 | 7.17 |
| CC[C@H](C)[C@H](NC(=O)C[C@H](O)[C@H](CC(C)C)NC(=O)[C@H](Cc1ccccc1)NC(=O)C(C)(Cc1ccccc1)NC(=O)OC(C)(C)C)C(=O)NCc1ccccn1 (stereo partly drawn) (Boc-[ξαMeF]F[Sta]I-{NHCH2(2-pyridyl)}) | 5.17 |
| CC[C@H](C)[C@H](NC(=O)[C@@H](NC[C@H](CC(C)C)NC(=O)[C@H](Cc1c[nH]cn1)N(C)C(=O)[C@H](Cc1ccccc1)NC(=O)OC(C)(C)C)C(C)C)C(=O)NCc1ccccn1 | 6.35 |
| CC[C@H](C)[C@H](NC(=O)C[C@H](O)[C@H](CC(C)C)NC(=O)[C@](C)(Cc1ccccc1)NC(=O)[C@H](Cc1ccccc1)NC(=O)OC(C)(C)C)C(=O)NCc1ccccn1 (Boc-F[αMeF][Sta]I-{NHCH2(2-pyridyl)}) | < 5.00 |

Second part, the compound after the results:

| pIC50 | SMILES |
| --- | --- |
| 7.00 | CC[C@H](C)[C@H](NC(=O)C[C@H](O)[C@H](CC(C)C)NC(=O)[C@H](Cc1ccccc1)N(C)C(=O)[C@H](Cc1ccccc1)NC(=O)OC(C)(C)C)C(=O)NCc1ccccn1 (Boc-F[NMeF][Sta]I-{NHCH2(2-pyridyl)}) |
| 6.72 | CC[C@H](C)[C@H](NC(=O)C[C@H](O)[C@H](CC(C)C)NC(=O)[C@H](Cc1c[nH]cn1)N(C)C(=O)[C@H](Cc1ccccc1)NC(=O)[C@@H]1CCCN1C(=O)OC(C)(C)C)C(=O)NCc1ccccn1 (Boc-PF[NMeH][Sta]I-{NHCH2(2-pyridyl)}) |
| 6.92 | CCC(C)C(NC(=O)CC(O)C(CC(C)C)NC(=O)C(Cc1cnc[nH]1)N(C)C(=O)C(Cc1ccccc1)NC(=O)OC(C)(C)C)C(=O)NCc1ccccn1 (stereo not drawn) |
| 6.14 | CC[C@H](C)[C@H](NC(=O)C[C@H](O)[C@H](CC(C)C)NC(=O)[C@H](Cc1c[nH]cn1)NC(=O)[C@H](Cc1ccccc1)N(C)C(=O)OC(C)(C)C)C(=O)NCc1ccccn1 (Boc-[NMeF]H[Sta]I-{NHCH2(2-pyridyl)}) |
| 9.19 | CC[C@H](C)[C@H](NC(=O)[C@@H](C[C@H](O)[C@H](CC(C)C)NC(=O)[C@H](Cc1c[nH]cn1)N(C)C(=O)[C@H](Cc1ccccc1)NC(=O)OC(C)(C)C)C(C)C)C(=O)NCc1ccccn1 |
| 6.47 | CC[C@H](C)[C@H](NC(=O)C[C@H](O)[C@H](CC(C)C)NC(=O)[C@H](Cc1ccccc1)NC(=O)[C@H](Cc1ccccc1)N(C)C(=O)OC(C)(C)C)C(=O)NCc1ccccn1 (Boc-[NMeF]F[Sta]I-{NHCH2(2-pyridyl)}) |
